Measured values from paper PMC5905335 (Cancer discovery, 2017).
“And” between values parts separate entries of the source, which are not always exact repeats. Identical values can stand only once. Like-named read-outs stand apart in the source and are kept apart here.

Tests used:
PARP1/2 = settings: cited from earlier work
PARP–DNA complexes = settings: in vitro, comparison with other PARP1/2 inhibitors, cited from earlier work
pancreatic cancer = experiment: Antitumor activity; format: in vivo, human
Summary of the method: (§1)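 Adults with advanced solid tumours received oral test compound 1.0 mg once daily, continuously in 28-day cycles, in the expansion part. Entry required germline BRCA1/2 mutation confirmed by BRACAnalysis or local laboratory (ovarian/peritoneal, breast, prostate, pancreatic), DNA repair deficiency, or SCLC or Ewing sarcoma. Investigators assessed response by RECIST 1.1. ORR had exact 95% CI (Clopper–Pearson); PFS was estimated by Kaplan–Meier.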

PARP = experiment: PBMC PARP activity; format: in vivo, human
[1] = format: in vivo; settings: Part 1 and Part 2; none considered related to study treatment
[2] = Urinary elimination of parent compound; format: in vivo, human; settings: daily dosing between 0.025 and 1.1 mg
Summary of the method: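 In dose escalation, fasted patients took a single oral dose, with PK sampling over 1 week. They then took the dose once daily for 28 days, followed by a 1-week break for sampling (doses 0.025–1.1 mg/day, 3+3 design). Urine was assayed by validated LC/MS-MS (LLOQ 25.0 pg/mL). Ae0–24, Fe0–24 and ARC0–24 came from noncompartmental analysis.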

small cell lung cancer = experiment: Antitumor activity; format: in vivo, human; settings: 1.0 mg/day
Summary of the method: as §1

[3] = Plasma pharmacokinetics after single and multiple daily dosing; settings: human, in vivo; for Vd/F: Vz/F; for half-life: t1/2, mean (SD)
[4] = test system: BRCA-mutated ovarian cancer; experiment: Antitumor activity; format: in vivo, human
Summary of the method: as §1

[5] = test system: BRCA mutation–associated breast cancer; experiment: Antitumor activity; format: in vivo, human; settings: 1.0 mg/day, BRCA1/2 mutation
Summary of the method: as §1

Ewing sarcoma = experiment: Antitumor activity; format: in vivo, human; settings: 1.0 mg/day, n = 13, CR + PR + SD ≥16 weeks
Summary of the method: as §1

In the case of `Cn1ncnc1[C@H]1c2n[nH]c(=O)c3cc(F)cc(c23)N[C@@H]1c1ccc(F)cc1` [talazoparib], the “catalytic activity compared with olaparib and rucaparib” value (PARP1/2) is listed as “equivalent catalytic activity to olaparib and rucaparib”, the “trapping PARP–DNA complexes at sites of single-strand DNA breaks” value (PARP–DNA complexes) is listed as “most potent PARP1/2 inhibitor in vitro” and the “trapping PARP–DNA complexes at sites of single-strand DNA breaks” value (PARP–DNA complexes; listed as Talazoparib) is listed as “superior in trapping PARP–DNA”. The ORR (pancreatic cancer; 1.0 mg/day, pancreatic, n = 10) was 20.0%, the CBR (pancreatic cancer; 1.0 mg/day, pancreatic, n = 10, CR + PR + SD ≥16 weeks) was 30.0% and the “CBR ≥16 weeks” value (pancreatic cancer; 13 patients with pancreatic cancer from Part 1 and Part 2) was 31%. For the same compound, the “PARP activity, mean (SD)” value (PARP; multiple dosing 0.025 mg/day, n = 3) was 172 (206) % baseline, the “PARP activity, mean (SD)” value (PARP; multiple dosing 0.05 mg/day, n = 3) was 141 (52.5) % baseline and the “PARP activity, mean (SD)” value (PARP; multiple dosing 0.1 mg/day, n = 3) was 102 (98.0) % baseline. The “PARP activity, mean (SD)” value (PARP; multiple dosing 0.2 mg/day, n = 3) was 14.7 (5.04) % baseline, the “PARP activity, mean (SD)” value (PARP; multiple dosing 0.4 mg/day, n = 3) was 111 (96.5) % baseline and the “PARP activity, mean (SD)” value (PARP; multiple dosing 0.6 mg/day, n = 4) was 24.7 (8.19) % baseline. The “PARP activity, mean (SD)” value (PARP; multiple dosing 0.9 mg/day, n = 4) was 34.7 (27.4) % baseline, the “PARP activity, mean (SD)” value (PARP; multiple dosing 1.1 mg/day, n = 2) was 16.3 (5.63) % baseline and the “deaths associated with an AE during the study” value [1] was “eight”. For the same compound, the “urinary elimination kinetics of the parent compound” value [2] was “linear urinary elimination kinetics”, the “Median PFS” value (small cell lung cancer; SCLC, n = 23) was 11.1 weeks and the ORR (small cell lung cancer; SCLC, n = 23) was 8.7%. For the same compound, the CBR (small cell lung cancer; SCLC, n = 23, CR + PR + SD ≥16 weeks) was 26.1%, the duration of response (small cell lung cancer; the two SCLC patients with PR) was 12.0 weeks and the “dose proportionality parameter β for AUC0–24, estimate (95% CI)” value [3] was 0.95 (0.84–1.05). For the same compound, the “dose proportionality parameter β for Cmax, estimate (95% CI)” value [3] was 1.11 (1.01–1.20), the “time to maximum plasma concentration (Cmax)” value [3] was no more than 2 h and the AUC(0-inf) ([3]; 0.025 mg) was 5.33 ng·h/mL. It also gave an AUC(0-t) ([3]; 0.025 mg, AUC0–24, mean (SD)) of 0.952 ng·h/mL, an AUC(0-t) ([3]; 0.025 mg, AUC0–t, mean (SD)) of 3.6 ng·h/mL and a Cmax ([3]; 0.025 mg, mean (SD)) of 0.06 ng/mL. It also gave a Tmax ([3]; 0.025 mg, Tmax, median (min, max)) of 7.92 h, a Vd/F ([3]; 0.025 mg, mean (SD)) of 756 L and a half-life ([3]; 0.025 mg) of 100 h. The AUC(0-inf) ([3]; 0.05 mg) was 8.32 ng·h/mL, the AUC(0-t) ([3]; 0.05 mg, AUC0–24, mean (SD)) was 1.16 ng·h/mL and the AUC(0-t) ([3]; 0.05 mg, AUC0–t, mean (SD)) was 5.34 ng·h/mL. It also gave a Cmax ([3]; 0.05 mg, mean (SD)) of 0.0797 ng/mL, a Vd/F ([3]; 0.05 mg, mean (SD)) of 1240 L and a half-life ([3]; 0.05 mg) of 129 h. The AUC(0-inf) ([3]; 0.1 mg) was 37.6 ng·h/mL, the AUC(0-t) ([3]; 0.1 mg, AUC0–24, mean (SD)) was 3.16 ng·h/mL and the Cmax ([3]; 0.1 mg, mean (SD)) was 0.214 ng/mL. For the same compound, the Tmax ([3]; 0.1 mg, Tmax, median (min, max)) was 1.02 h, the Vd/F ([3]; 0.1 mg, mean (SD)) was 839 L and the half-life ([3]; 0.1 mg) was 229 h. For the same compound, the AUC(0-inf) ([3]; 0.2 mg) was 92.7 ng·h/mL, the Tmax ([3]; 0.2 mg) was 1.03 h and the AUC(0-t) ([3]; 0.2 mg, AUC0–24, mean (SD)) was 9.13 ng·h/mL. It also gave an AUC(0-t) ([3]; 0.2 mg, AUC0–t, mean (SD)) of 39.3 ng·h/mL, a Cmax ([3]; 0.2 mg, mean (SD)) of 0.788 ng/mL and a Vd/F ([3]; 0.2 mg, mean (SD)) of 678 L. It also gave a half-life ([3]; 0.2 mg) of 212 h, an AUC(0-inf) ([3]; 0.4 mg) of 60.1 ng·h/mL and an AUC(0-t) ([3]; 0.4 mg, AUC0–24, mean (SD)) of 13.5 ng·h/mL. The AUC(0-t) ([3]; 0.4 mg, AUC0–t, mean (SD)) was 43.7 ng·h/mL, the Cmax ([3]; 0.4 mg, mean (SD)) was 1.83 ng/mL and the Tmax ([3]; 0.4 mg, Tmax, median (min, max)) was 2.03 h. For the same compound, the Vd/F ([3]; 0.4 mg, mean (SD)) was 1050 L, the half-life ([3]; 0.4 mg) was 102 h and the AUC(0-inf) ([3]; 0.6 mg) was 120 ng·h/mL. For the same compound, the AUC(0-t) ([3]; 0.6 mg, AUC0–24, mean (SD)) was 37.9 ng·h/mL, the AUC(0-t) ([3]; 0.6 mg, AUC0–t, mean (SD)) was 97.9 ng·h/mL and the Cmax ([3]; 0.6 mg, mean (SD)) was 4.1 ng/mL. For the same compound, the Tmax ([3]; 0.6 mg, Tmax, median (min, max)) was 0.835 h, the Vd/F ([3]; 0.6 mg, mean (SD)) was 441 L and the half-life ([3]; 0.6 mg) was 58.6 h. For the same compound, the AUC(0-inf) ([3]; 0.9 mg) was 188 ng·h/mL, the AUC(0-t) ([3]; 0.9 mg, AUC0–24, mean (SD)) was 58.2 ng·h/mL and the AUC(0-t) ([3]; 0.9 mg, AUC0–t, mean (SD)) was 160 ng·h/mL. It also gave a Cmax ([3]; 0.9 mg, mean (SD)) of 6.1 ng/mL, a Tmax ([3]; 0.9 mg, Tmax, median (min, max)) of 2 h and a Vd/F ([3]; 0.9 mg, mean (SD)) of 468 L. For the same compound, the half-life ([3]; 0.9 mg) was 60.4 h, the AUC(0-inf) ([3]; 1 mg) was 200 ng·h/mL and the AUC(0-t) ([3]; 1 mg, AUC0–24, mean (SD)) was 85.1 ng·h/mL. The AUC(0-t) ([3]; 1 mg, AUC0–t, mean (SD)) was 182 ng·h/mL, the Cmax ([3]; 1 mg, mean (SD)) was 10.6 ng/mL and the Tmax ([3]; 1 mg, Tmax, median (min, max)) was 1.03 h. The Vd/F ([3]; 1 mg, mean (SD)) was 415 L, the half-life ([3]; 1 mg) was 52.9 h and the AUC(0-inf) ([3]; 1.1 mg) was 235 ng·h/mL. For the same compound, the AUC(0-t) ([3]; 1.1 mg, AUC0–24, mean (SD)) was 91.6 ng·h/mL, the AUC(0-t) ([3]; 1.1 mg, AUC0–t, mean (SD)) was 201 ng·h/mL and the Cmax ([3]; 1.1 mg, mean (SD)) was 13.2 ng/mL. For the same compound, the Tmax ([3]; 1.1 mg, Tmax, median (min, max)) was 1 h, the Vd/F ([3]; 1.1 mg, mean (SD)) was 549 L and the half-life ([3]; 1.1 mg) was 71 h. The “Median PFS” value ([4]; 1.0 mg/day, ovarian/peritoneal, BRCA1/2 mutation, analysis on 14 patients) was 36.4 weeks and 36.4 ^c weeks, the ORR ([4]; 1.0 mg/day, ovarian/peritoneal, BRCA1/2 mutation, n = 12) was 41.7% and the CBR ([4]; 1.0 mg/day, ovarian/peritoneal, BRCA1/2 mutation, n = 12, CR + PR + SD ≥24 weeks) was 66.7%. The “CBR lasting at least 24 weeks” value ([4]; any dose level, BRCA-mutated ovarian cancer with measurable disease, n = 25) was 76%, the “Median PFS” value ([5]; n = 14) was 34.6 weeks and the ORR ([5]; n = 14) was 50.0%. The CBR ([5]; n = 14, CR + PR + SD ≥24 weeks) was 85.7% and the CBR (Ewing sarcoma) was 23.1%.
